From ChEMBL document CHEMBL3352384, “Synthesis and biological activity of new salicylanilide N,N-disubstituted carbamates and thiocarbamates” (Bioorg Med Chem, 2014) come the findings set out here.

Each structure is given as a SMILES string. Converted amounts (≈) assume the structure as drawn.

The subject of data set [1] is Mycobacterium avium. Kind of data set: Antimycobacterial activity against Isoniazid, rifampicin, ofloxacin and ethambutol-resistant Mycobacterium avium 330/88 assessed as complete growth inhibition after 21 days. In kind it is functional. Conditions: 330/88, 504 h. Put shortly:
(§1)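 M. tuberculosis 331/88 (H37Rv) inoculum diluted 10-3, M. avium 330/88 diluted 10-5. MIC is the lowest concentration giving complete growth inhibition. Isoniazid and p-aminosalicylic acid as references. Quadruplicate, repeated twice.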

Data set [2] has as its system Mycobacterium kansasii. The data set is described as follows: Antimycobacterial activity against Mycobacterium kansasii 235/80 assessed as complete growth inhibition after 7 days. It is filed as functional. Conditions: 235/80, 168 h. In short, it runs like this:
(§2)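 Dilutions of M. kansasii inoculum were 10-4 for strain 235/80 and 10-5 for clinical isolate 6509/96. MIC was the lowest concentration giving complete growth inhibition, run in quadruplicate and repeated twice.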

The subject of data set [3] is Mycobacterium kansasii. The data set is described as follows: Antimycobacterial activity against Mycobacterium kansasii 235/80 assessed as complete growth inhibition after 14 days. It is filed as functional. Conditions: 235/80, 336 h. Put shortly: as §2
For data set [4], the system named is Mycobacterium kansasii. Kind of data set: Antimycobacterial activity against Mycobacterium kansasii 235/80 assessed as complete growth inhibition after 21 days. In kind it is functional. Conditions: 235/80, 504 h. Put shortly: as §2
Data set [5] deals with Mycobacterium kansasii. Kind of data set: Antimycobacterial activity against clinical isolate Mycobacterium kansasii 6509/96 assessed as complete growth inhibition after 7 days. In kind it is functional. Conditions: 6509/96, 168 h. In short, it runs like this: as §2
The test system of data set [6] is Mycobacterium kansasii. Kind of data set: Antimycobacterial activity against clinical isolate Mycobacterium kansasii 6509/96 assessed as complete growth inhibition after 14 days. Conditions: 6509/96, 336 h. It is filed as functional. Put shortly:
as §2

Data set [7] concerns Mycobacterium kansasii. Kind of data set: Antimycobacterial activity against clinical isolate Mycobacterium kansasii 6509/96 assessed as complete growth inhibition after 21 days. Conditions: 6509/96, 504 h. In kind it is functional. Put shortly:
as §2

Data set [8] in a line: Inhibition of Mycobacterium tuberculosis H37Rv isocitrate lyase assessed as glyoxylate phenyl hydrazone formation at 10 uM.
In data set [9] the test system is HepG2. Kind of data set: Cytotoxicity against human HepG2 cells assessed as reduction in cell viability after 24 hrs by MTS assay. In kind it is cell-based. Conditions: HepG2, 24 h. In short, it runs like this: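 HepG2 hepatocellular carcinoma cells (passage 3–4) were grown in Eagle's MEM with 10% FBS, 1% L-glutamine and non-essential amino acids. Compounds were added from DMSO at eight concentrations in triplicate, with 10% DMSO as the 0% viability control. Viability was read by tetrazolium salt reduction (CellTiter 96 AQueous One). IC50 is the concentration reducing viability to 50% of control.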

The nature of data set [10]: Selectivity index, ratio of IC50 for human HepG2 cells to MIC for atypical mycobacteria. Put shortly:
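Selectivity index = HepG2 IC50 / MIC. HepG2 cells (passage 3–4) grown in Eagle's MEM with 10% FBS, L-glutamine and non-essential amino acids. Compounds added from DMSO, eight concentrations in triplicate, tetrazolium-reduction colorimetric read-out. IC50 is the concentration reducing viability to 50% of control; 10% DMSO as 0% viability.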

Data set [11] can be described thus: Selectivity index, ratio of IC50 for human HepG2 cells to MIC for Mycobacterium tuberculosis H37Rv. Conditions: read-out: Selectivity Index. In kind it is toxicity, cell-based. In short, it runs like this:
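Selectivity index = HepG2 IC50 / MIC. HepG2 cells (passage 3–4) grown in Eagle's MEM with 10% FBS, L-glutamine and non-essential amino acids. Compounds added from DMSO, eight concentrations in triplicate, tetrazolium-reduction colorimetric read-out.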

Data set [12] concerns Mycobacterium tuberculosis. Kind of data set: Antimycobacterial activity against Mycobacterium tuberculosis H37Rv 331/88 assessed as complete growth inhibition after 14 days. It is filed as functional. Conditions: H37Rv 331/88, 336 h. In short, it runs like this:
as §1

Data set [13] relates to Mycobacterium tuberculosis. Kind of data set: Antimycobacterial activity against Mycobacterium tuberculosis H37Rv 331/88 assessed as complete growth inhibition after 21 days. In kind it is functional. Conditions: H37Rv 331/88, 504 h. In short, it runs like this:
as §1

The subject of data set [14] is Mycobacterium avium. The data set is described as follows: Antimycobacterial activity against Isoniazid, rifampicin, ofloxacin and ethambutol-resistant Mycobacterium avium 330/88 assessed as complete growth inhibition after 14 days. In kind it is functional. Conditions: 330/88, 336 h. In short, it runs like this: as §1
Data set [15] in a line: Selectivity index, ratio of IC50 for human HepG2 cells to MIC for Trichophyton mentagrophytes 445.
The test system of data set [16] is Trichophyton mentagrophytes. Kind of data set: Antimicrobial activity against Trichophyton mentagrophytes 445 after 72 hrs by microdilution method. It is filed as functional. Conditions: Trichophyton mentagrophytes, 445, 72 h. Put shortly:
(§3)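 Broth microdilution in RPMI 1640 with glutamine, with fluconazole and amphotericin B as references. For filamentous fungi, MIC is expressed as the IC50, i.e. the concentration giving 50% growth reduction versus control. Each determination was done twice.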
In general terms: Broth dilution looks for growth in wells or tubes with falling amounts of substance.

Data set [17] has as its system Trichophyton mentagrophytes. Kind of data set: Antimicrobial activity against Trichophyton mentagrophytes 445 after 120 hrs by microdilution method. In kind it is functional. Conditions: Trichophyton mentagrophytes, 445, 120 h. Put shortly: as §3

For `CN(C(=O)Oc1ccc(Cl)cc1C(=O)Nc1ccc(F)cc1)c1ccccc1`, the minimum inhibitory concentration (MIC) (in general, the smallest concentration in the dilution series that meets the test's criterion for growth inhibition) in data set [1] turned out to be 250 µM (≈ 99.7 µg/mL); in data set [2] it was 62.5 µM (≈ 24.9 µg/mL); in data set [3], 125 µM (≈ 49.9 µg/mL); in data set [4], 125 µM (≈ 49.9 µg/mL); in data set [5] it was 62.5 µM (≈ 24.9 µg/mL); in data set [6], 125 µM (≈ 49.9 µg/mL). In addition, the minimum inhibitory concentration (MIC) in [7] turned out to be 125 µM (≈ 49.9 µg/mL); in data set [12], 32 µM (≈ 12.8 µg/mL); in [13], 62.5 µM (≈ 24.9 µg/mL); in data set [14], 250 µM (≈ 99.7 µg/mL). Moreover, the inhibition (commonly the drop in the measured response relative to a control, in per cent) in [8] was determined as 14%. In data set [9], the IC50 (commonly the concentration that inhibits the measured activity by half) amounted to 512 µM. Besides, the “Selectivity Index” value in data set [10] was “<=8.2”. Besides, in data set [11], the selectivity ratio came out at 8.2.

On to `O=C(Nc1ccc(Cl)cc1)c1cc(Cl)ccc1O`, for which the MIC is 16 µM (≈ 4.51 µg/mL) in data set [1]; 4 µM (≈ 1.13 µg/mL) in data set [2]; 8 µM (≈ 2.26 µg/mL) in data set [3]; 8 µM (≈ 2.26 µg/mL) in [4]; 4 µM (≈ 1.13 µg/mL) in [5]; 8 µM (≈ 2.26 µg/mL) in data set [6]. The MIC in data set [7] came to 8 µM (≈ 2.26 µg/mL); in data set [12] it was 4 µM (≈ 1.13 µg/mL); in [13] it was 4 µM (≈ 1.13 µg/mL); in [14], 8 µM (≈ 2.26 µg/mL). The inhibition in data set [8] stood at 13%. Besides, in data set [9], the concentration for half-maximal inhibition (IC50) was determined as 21.7 µM. For the same compound, the “Selectivity Index” value was 1.4 in data set [10] and 11.1 in data set [15]. Further, the selectivity ratio in data set [11] turned out to be 5.4.

As to `O=C(Nc1ccc(Br)cc1)c1cc(Cl)ccc1O`, the minimum inhibitory concentration (MIC) in data set [1] is 16 µM (≈ 5.23 µg/mL); in [2], 4 µM (≈ 1.31 µg/mL); in [3], 8 µM (≈ 2.61 µg/mL); in data set [4], 8 µM (≈ 2.61 µg/mL); in data set [5], 4 µM (≈ 1.31 µg/mL); in data set [6], 8 µM (≈ 2.61 µg/mL). Moreover, the MIC in [7] is 8 µM (≈ 2.61 µg/mL); in [12], 4 µM (≈ 1.31 µg/mL); in data set [13], 4 µM (≈ 1.31 µg/mL); in [14] it was 8 µM (≈ 2.61 µg/mL). In [8], the inhibition was 13%. In addition, the concentration for half-maximal inhibition (IC50) in data set [9] turned out to be 15.7 µM. The “Selectivity Index” value in [10] came out at 1; in data set [15], 16. Besides, the selectivity ratio in [11] is 3.9.

Consider `CN(C(=O)Oc1ccc(Cl)cc1C(=O)Nc1ccc(Br)cc1)c1ccccc1`, for which the minimum inhibitory concentration (MIC) in [1] was 250 µM (≈ 115 µg/mL); in data set [2], 32 µM (≈ 14.7 µg/mL); in data set [3], 125 µM (≈ 57.5 µg/mL); in data set [4] it was 125 µM (≈ 57.5 µg/mL); in [5] it was 32 µM (≈ 14.7 µg/mL); in [6], 62.5 µM (≈ 28.7 µg/mL). The MIC in [7] was 125 µM (≈ 57.5 µg/mL); in data set [12], 32 µM (≈ 14.7 µg/mL); in data set [13], 32 µM (≈ 14.7 µg/mL); in [14], 250 µM (≈ 115 µg/mL). Further, the inhibition in data set [8] was 14%. Besides, the half-maximal inhibitory concentration (IC50) in data set [9] turned out to be 945 µM. In addition, the “Selectivity Index” value in data set [10] is listed as “<=29.5”. Moreover, the selectivity ratio in data set [11] was found to be 29.5.

Consider `CN(C)C(=O)Oc1ccc(Cl)cc1C(=O)Nc1ccc(Br)cc1`, for which the minimum inhibitory concentration (MIC) came to 62.5 µM (≈ 24.9 µg/mL) in [1]; 62.5 µM (≈ 24.9 µg/mL) in [2]; 125 µM (≈ 49.7 µg/mL) in [3]; 125 µM (≈ 49.7 µg/mL) in data set [4]; 62.5 µM (≈ 24.9 µg/mL) in [5]; 62.5 µM (≈ 24.9 µg/mL) in [6]. The minimal inhibitory concentration (MIC) in data set [7] stood at 62.5 µM (≈ 24.9 µg/mL); in [12], 16 µM (≈ 6.36 µg/mL); in [13], 16 µM (≈ 6.36 µg/mL); in data set [14], 62.5 µM (≈ 24.9 µg/mL). For the same compound, in data set [8], the inhibition was determined as 9%. Further, in data set [9], the IC50 amounted to 342 µM. Moreover, in data set [10], the “Selectivity Index” value was “<=5.5”. Further, the selectivity ratio in data set [11] is 21.4.

As for `C[C@@H]1[C@H](O)[C@@H](C)/C=C/C=C/C=C/C=C/C=C/C=C/C=C/[C@H](O[C@@H]2O[C@H](C)[C@@H](O)[C@H](N)[C@@H]2O)C[C@@H]2O[C@](O)(C[C@@H](O)C[C@@H](O)[C@H](O)CC[C@@H](O)C[C@@H](O)CC(=O)O[C@H]1C)C[C@H](O)[C@H]2C(=O)O` [AMPHOTERICIN B], the MIC in [16] and in data set [17] was 1.95 µM (≈ 1.8 µg/mL) in each case. In data set [9], the IC50 was found to be 2.5 µM. In data set [15], the “Selectivity Index” value amounted to 1.3.
